From PubChem BioAssay
Rin1 Abl inh: inhibitors of human Rin1-Abl protein interaction | P00519+Q13671 | TR-FRET Rin1/Abl binding, biochemical | inhibition, % at 7.35 µM | actives 0.4% (n = 360,000) | AID 588664; in the data active means inhibition above about 5%, passing the limit was not always enough
NR1D1 modulator: modulates human Rev-erb alpha binding to DNA; Rev-erbα–FITC-DNA binding, fluorescence polarization, 90 min; actives 0.79% (n = 370,000); activity, % at 10 µM; P20393;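 active means activity above about 14%, limit read from the data; passing the limit was not always enough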;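 further: 0% = DMSO wells with 35 nM protein and 100% = DMSO wells with 750 nM protein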
PG9 binder: small molecules binding HIV-1 gp120 antibody PG9 | actives 0.43% (n = 360,000) | TR-FRET gp120-PG9 antibody binding | inhibition, % at 6.7 µM; in the data active means inhibition above about 8.5%
Tb MetRS inh: Trypanosoma brucei MetRS inhibition. actives 0.4% (n = 360,000). inhibition, % at 11.9 µM. purified T. brucei MetRS, ATP depletion, Kinase-Glo luminescence;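 active means inhibition above a per-plate cutoff of the control wells' mean inhibition plus 3 SD, cut at about 5.5% in these data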;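 further: 0% = DMSO wells median and 100% = median of wells with control inhibitor compound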
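Dosing: 11.9 µM compound single dose, 0.9% DMSO; Assay system: purified T. brucei MetRS enzyme; Measured by: Kinase-Glo luciferase luminescence reporting remaining unconsumed ATP; Schedule: 15 min plus 2 h at 25 °C.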
The depositor's hits bear a star; nt = not tested or not shown. Shown are actives, neighbours in structure and some others; about 1.8% of the full set was active somewhere.

SMILES | Rin1 Abl inh | NR1D1 modulator | PG9 binder | Tb MetRS inh
Brc1ccc(C=Nc2ccc(Nc3ccccc3)cc2)s1 | 7.2* | nt | nt | -1
c1ccc(-n2c(SCc3cccc4ccccc34)nnc2-c2ccncc2)cc1 | nt | 10 | nt | nt
O=C1/C(=C/C=C/c2ccco2)SC(=S)N1c1ccc(O)cc1 | 5.7* | -27 | -1 | 1
COc1ccc(-c2nnc(SCC(=O)N/N=C(\C)c3ccc(-c4ccccc4)cc3)n2-c2ccc(C)cc2)cc1 | nt | 3 | nt | nt
CCOc1ccccc1-c1c2cc(O)c(=O)cc-2oc2cc(O)c(O)cc12 | 54* | nt | nt | 0
Cc1ccc(S(=O)(=O)N2C[C@H]3[C@H]4C(=O)N(c5ccccc5)C(=O)[C@H]4C[C@H](OC(=O)NC4CC4)[C@@]3(O)C2)cc1 | -1 | -4 | 0 | -1
C=C(C)c1cccc(C(C)(C)NC(=O)N2CCN(C(=O)OCC)CC2)c1 | 1 | -1 | -1 | 0
COc1ccc(C(=O)c2nccc3cc(OC)c(OC)cc23)cc1OC | 14* | nt | nt | 0
CC(C)Cn1c(=O)cc(N2CCN(c3cccc(C(F)(F)F)c3)CC2)[nH]c1=O | nt | 5 | nt | nt
COc1ccc(S[C@]2(C(=O)N3CCCC3)CC(=O)N(C(=O)C3CC3)[C@@H]2c2ccc(OC)cc2)cc1 | nt | 10 | nt | nt
Cc1nn(C)c(C)c1S(=O)(=O)N(CC(=O)Nc1ccc2c(c1)OCO2)c1ccc(C(C)C)cc1 | 1 | -5 | 14* | 0
CCOCCCNc1nc2ccccc2[nH]1 | -11 | 8 | 0 | 8.2*
C#CCn1cc(/C=N/Nc2nc3ccccc3[nH]2)c2ccccc21 | -1 | 1 | -4 | 9.0*
CC(C)(C)C(=O)NC1CCCCN(Cc2cccc(Cl)c2)C1=O (configuration not stated) | nt | 9 | nt | nt
CC[C@@H]1/C=C(/C)C[C@H](C)C[C@H](OC)[C@H]2O[C@@](O)(C(=O)C(=O)N3CCCC[C@H]3C(=O)O[C@H](/C(C)=C/[C@@H]3CC[C@H](Cl)[C@H](OC)C3)[C@H](C)[C@@H](O)CC1=O)[C@H](C)C[C@@H]2OC | nt | 11 | nt | nt
CCOC(=O)c1c(NC(=O)C2CCCO2)sc(C(N)=O)c1C (configuration not stated) | -5 | -7 | 0 | -1
C#C[C@]1(O)CCC2C3CCc4cc(OC)ccc4C3CC[C@@]21C (some centres not stated) | nt | -4 | nt | nt
CCOc1ccc(-c2nn3c(-c4ccccc4)nnc3s2)cc1 | -2 | -10 | 0 | -1
C#CCOCCOCCOCCNc1nc(N2CCN(C(=O)CCCCCCCCCCNC(=O)Cn3cc(CCCCCN)nn3)CC2)nc(N2CCN(C(=O)CCCCCCCCCCNC(=O)[C@@H]([C@H](C)O)n3cc(C)nn3)CC2)n1 | 11* | nt | nt | -1
Cc1ccc(-n2nnnc2SCc2nnc(-c3ccccc3Br)o2)cc1 | 3 | 2 | 0 | -1
Cc1ccccc1Nc1nn2c(=O)c3ccc(C(=O)N4CCCC(C)C4)cc3nc2s1 (configuration not stated) | 0 | -1 | -1 | 0
Cc1ccc(S(=O)(=O)N2CCC(C(=O)Nc3ccc4c(c3)OCO4)CC2)cc1 | 1 | -3 | 0 | -1
NC(=O)C(CC(=O)O)NC(=O)[C@@H]1CCCNc2c(I)cc([N+](=O)[O-])cc2C(=O)N[C@@H](CO)C(=O)N[C@@H](Cc2ccc(O)cc2)C(=O)N1 (some centres not stated) | 1 | nt | nt | 41*
C=CCOc1cccc(C2/C(=C(\O)c3ccc4c(c3)OCCO4)C(=O)C(=O)N2Cc2cccnc2)c1 (configuration not stated) | -3 | 2 | 14* | 0
CN1C(=O)c2cc(NC(=O)c3cccc(F)c3)ccc2OC[C@@H]2O[C@H](CC(=O)NCc3ccccc3)CC[C@H]21 | nt | -1 | nt | nt
SMILES | Rin1 Abl inh | NR1D1 modulator | PG9 binder | Tb MetRS inh
O=C(Cn1cnc([N+](=O)[O-])c1)Nc1cc(Oc2ccc(Cl)cc2Cl)cc([N+](=O)[O-])c1 | 1 | -3 | -1 | 78*
C#CCOCCOCCOCCNc1nc(N2CCN(C(=O)CCCCCCCCCCNC(=O)[C@H]([C@@H](C)CC)n3cc(CCCCN=C(N)N)nn3)CC2)nc(N2CCN(C(=O)CCCCCCCCCCNC(=O)[C@@H]([C@H](C)O)n3cc(C)nn3)CC2)n1 | 14* | nt | nt | -1
CC(=O)Oc1cc2cccc(OC(C)=O)c(=O)c2c(OC(C)=O)c1OC(C)=O | 23* | nt | nt | 0
C/C(CCc1oc2c(Br)cc(Br)cc2c1-c1ccc(C)o1)=N\O | -1 | -3 | -2 | 15*
C(=Nc1ccc(Nc2ccccc2)cc1)c1ccc2ccccc2c1 | 14* | nt | nt | -1
COCCn1c(SCc2ccc(C(=O)OC)o2)nnc1-c1c[nH]c2ccccc12 | 11* | -4 | 1 | 1
